The record followed here is ChEMBL document CHEMBL1132207, “Homology modeling of gelatinase catalytic domains and docking simulations of novel sulfonamide inhibitors” (J Med Chem, 1999).

SMILES strings stand for the structures.

The target in experiment [1] is Matrix metalloproteinase-9 (Homo sapiens, UniProt P14780). Briefly: Inhibitory activity against Matrix metalloprotease-9 (concentration required for 50% inhibition of enzyme activity). The procedure, abridged: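 Substrate added from a 1 mM DMSO stock, reaction 60 min, stopped with 3% acetic acid. Fluorescence read at ex 320/em 405 nm. Mean of two assays; IC50 taken as 50% inhibition.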
Matrix metalloproteinase-9, sequence (P14780 whole entry): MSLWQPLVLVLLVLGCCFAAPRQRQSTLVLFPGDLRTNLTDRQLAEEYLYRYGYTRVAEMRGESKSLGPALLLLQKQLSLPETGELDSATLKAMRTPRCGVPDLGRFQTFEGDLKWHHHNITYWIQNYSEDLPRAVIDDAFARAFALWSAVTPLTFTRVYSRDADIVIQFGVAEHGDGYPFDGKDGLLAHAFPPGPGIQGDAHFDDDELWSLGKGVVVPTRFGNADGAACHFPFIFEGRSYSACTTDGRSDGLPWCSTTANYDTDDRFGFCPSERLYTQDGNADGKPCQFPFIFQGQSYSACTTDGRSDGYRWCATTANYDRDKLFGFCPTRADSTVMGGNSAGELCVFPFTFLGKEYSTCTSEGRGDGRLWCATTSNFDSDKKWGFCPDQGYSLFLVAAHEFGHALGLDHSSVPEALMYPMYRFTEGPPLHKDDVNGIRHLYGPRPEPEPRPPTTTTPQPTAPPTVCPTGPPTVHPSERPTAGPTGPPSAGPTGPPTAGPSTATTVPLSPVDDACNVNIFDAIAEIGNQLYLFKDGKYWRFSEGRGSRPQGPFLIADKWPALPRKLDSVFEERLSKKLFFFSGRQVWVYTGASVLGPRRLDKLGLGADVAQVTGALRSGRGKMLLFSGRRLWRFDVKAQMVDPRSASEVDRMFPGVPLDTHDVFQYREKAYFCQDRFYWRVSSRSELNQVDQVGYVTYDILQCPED

For experiment [2], the target named is 72 kDa type IV collagenase (Homo sapiens, UniProt P08253).
72 kDa type IV collagenase, sequence (P08253 whole entry): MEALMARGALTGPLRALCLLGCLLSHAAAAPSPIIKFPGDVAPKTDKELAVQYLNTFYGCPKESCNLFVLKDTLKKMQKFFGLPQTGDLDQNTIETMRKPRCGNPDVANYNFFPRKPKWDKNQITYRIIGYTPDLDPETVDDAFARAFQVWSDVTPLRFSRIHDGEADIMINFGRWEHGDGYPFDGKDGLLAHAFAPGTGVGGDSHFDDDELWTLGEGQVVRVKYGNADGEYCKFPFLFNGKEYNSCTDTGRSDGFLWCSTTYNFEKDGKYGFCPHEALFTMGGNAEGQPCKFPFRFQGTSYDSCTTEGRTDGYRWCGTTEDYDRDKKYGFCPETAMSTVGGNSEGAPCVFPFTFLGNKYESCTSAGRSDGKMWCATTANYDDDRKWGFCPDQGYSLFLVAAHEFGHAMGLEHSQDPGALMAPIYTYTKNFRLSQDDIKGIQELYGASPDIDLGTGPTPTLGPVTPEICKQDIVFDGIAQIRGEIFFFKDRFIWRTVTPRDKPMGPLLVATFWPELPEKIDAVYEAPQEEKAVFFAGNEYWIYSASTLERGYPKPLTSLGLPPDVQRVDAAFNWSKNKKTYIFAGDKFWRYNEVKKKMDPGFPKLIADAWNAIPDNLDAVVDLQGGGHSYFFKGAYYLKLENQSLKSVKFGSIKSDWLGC

With `O=C(O)[C@@H](Cc1c[nH]c2ccccc12)NS(=O)(=O)c1ccc(C#Cc2ccc(Oc3ccccc3)cc2)s1`, the half-inhibitory concentration (IC50) in experiment [1] was 2300 nM.

On to `O=C(O)[C@@H](Cc1c[nH]c2ccccc12)NS(=O)(=O)c1ccc2ccccc2c1`, for which the half-inhibitory concentration (IC50) in experiment [1] is above 20000 nM; in experiment [2], 500 nM.

`CCCCc1ccc(C#Cc2ccc(S(=O)(=O)N[C@H](Cc3c[nH]c4ccccc34)C(=O)O)s2)cc1`: it took 2700 nM to reach half-maximal inhibition in experiment [1] (IC50).

The compound `CCc1ccc(C#Cc2ccc(S(=O)(=O)N[C@H](Cc3c[nH]c4ccccc34)C(=O)O)s2)cc1` yielded an IC50 in experiment [1] of 7.3 nM.

Compound `CC(C)[C@@H](NS(=O)(=O)c1ccc(-c2nnn(-c3ccccc3)n2)cc1)C(=O)O` gave an IC50 in experiment [1] of 72 nM.

Turning to `CCCCc1ccc(C#Cc2ccc(S(=O)(=O)N[C@@H](C(=O)O)C(C)C)s2)cc1`, the 50% inhibitory concentration (IC50) in experiment [1] stood at 210 nM; in experiment [2] it was 5.4 nM.

For `Cc1ccc(C#Cc2ccc(S(=O)(=O)N[C@@H](C(=O)O)C(C)C)s2)cc1`, the IC50 was determined as 24 nM in experiment [1] and 5.9 nM in experiment [2].

For `Cc1ccccc1C#Cc1ccc(S(=O)(=O)N[C@H](Cc2c[nH]c3ccccc23)C(=O)O)s1`, the IC50 was 1700 nM in experiment [1] and 81 nM in experiment [2].

Take `O=C(N[C@H](Cc1ccccc1)C(=O)O)c1ccc(-c2ccccc2)cc1`: the IC50 in experiment [1] is above 20000 nM.

For the compound `O=C(O)[C@@H](Cc1ccccc1)NS(=O)(=O)c1ccc(Br)cc1`, the IC50 in experiment [1] was above 20000 nM; in experiment [2], 7100 nM.

Turning to `O=C(O)[C@@H](Cc1c[nH]c2ccccc12)NS(=O)(=O)c1cccc2ccccc12`, the IC50 in experiment [1] and in experiment [2] was above 20000 nM in each case.

In experiment [1], `CC(C)[C@H](C(=O)O)N(C)S(=O)(=O)c1ccc(-c2nnn(-c3ccccc3)n2)cc1` gave an IC50 of 870 nM.

Take `O=C(O)[C@@H](Cc1ccccc1)NS(=O)(=O)c1ccc(C#Cc2ccccc2)cc1`: the IC50 in experiment [1] is 340 nM; in experiment [2], 20 nM.

For the compound `COc1ccc(C#Cc2ccc(S(=O)(=O)N[C@H](Cc3c[nH]c4ccccc34)C(=O)O)cc2)cc1`, the half-maximal inhibitory concentration (IC50) is 8.2 nM in experiment [1] and 0.65 nM in experiment [2].

Consider `CC(C)[C@@H](NS(=O)(=O)c1ccc(C#Cc2ccc(Oc3ccccc3)cc2)s1)C(=O)O`, for which the IC50 in experiment [1] is 260 nM; in experiment [2], 18 nM.

In the case of `CCc1ccc(C#Cc2ccc(S(=O)(=O)N[C@@H](C(=O)O)C(C)C)s2)cc1`, the concentration for half-maximal inhibition (IC50) in experiment [1] worked out at 4.4 nM; in experiment [2], 4.8 nM.

Turning to `CCCCOc1ccc(C#Cc2ccc(S(=O)(=O)N[C@@H](C(=O)O)C(C)C)s2)cc1`, the 50% inhibitory concentration (IC50) in experiment [1] amounted to 210 nM; in experiment [2], 4.7 nM.

For `O=C(O)[C@@H](Cc1ccccc1)NS(=O)(=O)c1ccc(-c2ccc(-c3ccccc3)cc2)cc1`, the values for the IC50 in experiment [1] and in experiment [2] were 12 nM and 4.4 nM, respectively.

`O=C(O)[C@@H](Cc1ccccc1)NS(=O)(=O)c1ccc(-c2ccccc2)cc1` registered an IC50 in experiment [1] of 2700 nM.

`COc1ccc(C#Cc2ccc(S(=O)(=O)N[C@H](Cc3c[nH]c4ccccc34)C(=O)O)cc2[N+](=O)[O-])cc1`: the IC50 in experiment [1] worked out at 1900 nM; in experiment [2], 33 nM.

Turning to `Cc1ccc(C#Cc2ccc(S(=O)(=O)N[C@H](Cc3c[nH]c4ccccc34)C(=O)O)s2)cc1` [S-3304], it took 9.6 nM to reach half-maximal inhibition in experiment [1] (IC50).

Take `CCCCOc1ccc(C#Cc2ccc(S(=O)(=O)N[C@H](Cc3c[nH]c4ccccc34)C(=O)O)s2)cc1`: in experiment [1], the IC50 came to 2000 nM.

A word on the IC50: it is the point on the concentration scale where inhibition reaches its midpoint. Low readings indicate inhibition by little substance, high ones a need for much substance.
